Calls of active or inactive are those of the source. The calls are words filed in the database; no cut-off is given here.

The test system of one assay is Bacillus subtilis. Briefly: Antibacterial activity against Bacillus subtilis CMCC 63501 after 16 to 18 hrs by filter paper disk assay. Format: functional, organism-based.
Assay [1] can be described thus: Cytotoxicity against human HCT116 cells by MTT assay. Particulars: HCT-116. It counts as functional, cell-based. The method in brief: (§1)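 MTT read-out on cancer cell lines exposed to a series of concentrations per compound (ranges spanning roughly 0.6–372.1 μM); compounds dissolved in DMSO, final DMSO 0.1%.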
A general note: Tetrazolium dyes change colour on reduction, which living cells bring about.

In another assay the test system is HeLa. Nature of the assay: Cytotoxicity against human HeLa cells by MTT assay. Format: functional, cell-based. The method in brief: as §1
In the next assay the test system is HepG2. Briefly: Cytotoxicity against human HepG2 cells by MTT assay. Format: functional, cell-based. The method in brief:
as §1

The next assay has as its system A549. Nature of the assay: Cytotoxicity against human A549 cells by MTT assay. It counts as functional, cell-based. The method in brief:
as §1

Regarding `C[C@@H]1O[C@@H](CC(=O)O)CC2=C1C(=O)c1c(O)c3c(c(O)c1C2=O)[C@H]1C[C@@H](O[C@H]2CC[C@H](O)[C@H](C)O2)[C@@]3(O)[C@@H](C)O1`, the result in the assay with Bacillus subtilis was Active.

As to `C[C@@H]1O[C@@H](CC(=O)O)Cc2cc3c(c(O)c21)C(=O)C1=C(C3=O)[C@H]2C[C@@H](O)[C@@]1(O)[C@@H](C)O2`, the IC50 (commonly the point on the concentration scale where inhibition reaches its midpoint) amounted to 179 µM in assay [1], 297 µM in the assay with HeLa, 148 µM in the assay with HepG2 and 197 µM in the assay with A549.

In the case of `C[C@@H]1O[C@H]2CC(=O)O[C@H]2C2=C1C(=O)c1c(O)c3c(c(O)c1C2=O)[C@H]1C[C@@H](O[C@H]2CC[C@H](O)[C@H](C)O2)[C@@]3(O)[C@@H](C)O1` [GRANATICIN B], the IC50 in assay [1] was 14.8 µM; in the assay on HeLa, 1.6 µM; with HepG2, 5.8 µM; in the assay on A549 it was 1.9 µM. For the same molecule, the outcome with Bacillus subtilis was Active.

For `C[C@@H]1O[C@@H](CC(=O)O)Cc2cc3c(c(O)c21)C(=O)C1=C(C3=O)[C@H]2C[C@@H](O[C@H]3CC[C@H](O)[C@H](C)O3)[C@@]1(O)[C@@H](C)O2`, the IC50 in assay [1] was determined as 13.1 µM; in the assay with HeLa it was 20.2 µM; in the assay with HepG2, 18.8 µM; in the assay on A549, 37.6 µM.

On to `C[C@@H]1O[C@H]2CC(=O)O[C@H]2C2=C1C(=O)c1c(O)c3c(c(O)c1C2=O)[C@H]1C[C@@H](O)[C@]3(O)[C@@H](C)O1`, for which the IC50 in assay [1] is 11 µM; in the assay on HeLa, 0.7 µM; in the assay with HepG2 it was 6.6 µM; in the assay with A549 it was 1.3 µM.

The values above are taken from ChEMBL document CHEMBL3352184, “6-Deoxy-13-hydroxy-8,11-dione-dihydrogranaticin B, an intermediate in granaticin biosynthesis, from Streptomyces sp. CPCC 200532” (J Nat Prod, 2014).
